From ChEMBL document CHEMBL1921719, “Synthesis and activity study of phosphonamidate dipeptides as potential inhibitors of VanX” (Bioorg Med Chem Lett, 2011)
pIC50, pKi: −log10 of the molar value. In brackets after ≈: the same amount, converted by molar mass.

Columns and labels:
[1] = Inhibition of VanX using D-Ala-D-Ala as substrate preincubated for 30 mins before substrate addition measured after 150 secs by UV-Vis spectrometry
Outline: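 The enzyme was recombinant VanX, expressed as an MBP fusion in E. coli BL21(DE3) at 30 °C with 1 mM IPTG induction for 75 min. It was purified on amylose resin, eluted with 20 mM Tris pH 7.6, 10 mM maltose and 200 mM NaCl. Thrombin then cleaved off the MBP, followed by a Q-Sepharose step. IC₅₀ was determined by a previously reported method.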

Staphylococcus aureus [2] = experiment: Antibacterial activity against Staphylococcus aureus ATCC 25923 after 24 hrs by macrodilution broth method; format: functional; settings: ATCC 25923, 24 h
Outline: (§1)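 CLSI tube macrodilution broth method, with MIC as the read-out. Test strains were S. aureus ATCC 25923 and two clinical MRSA isolates. Cultures of about 10⁸ CFU/ml in Mueller–Hinton medium and phosphonamidate (2 mM stock in ddH₂O) were added in sequence to a vancomycin dilution series from 128 down to 0.125. Tubes were incubated for 24 h at 37 °C.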

Staphylococcus aureus [3] = experiment: Antibacterial activity against methicillin-resistant Staphylococcus aureus isolate 1 after 24 hrs by macrodilution broth method; format: functional; settings: isolate 1, 24 h; outline: as §1
Staphylococcus aureus [4] = experiment: Antibacterial activity against methicillin-resistant Staphylococcus isolate 2 after 24 hrs by macrodilution broth method; format: functional; settings: isolate 2, 24 h; outline: as §1
Staphylococcus aureus [5] = experiment: Antibacterial activity against Staphylococcus aureus ATCC 25923 after 24 hrs by macrodilution broth method relative to untreated control; format: functional
[6] = Partial competitive inhibition of VanX

Structure (SMILES)	pIC50 [1]	MIC (Staphylococcus aureus [2]) [µg/mL]	MIC (Staphylococcus aureus [3]) [µg/mL]	MIC (Staphylococcus aureus [4]) [µg/mL]	fold change (FC) (Staphylococcus aureus [5])	pKi [6]
C[C@H](N)P(=O)(O)NCC(=O)O	3.41	0.25 (≈ 1.37 µM)	1 (≈ 5.49 µM)	1 (≈ 5.49 µM)	8	
C[C@H](N)P(=O)(O)N[C@H](C)C(=O)O	3.15	2 (≈ 10.2 µM)	1 (≈ 5.1 µM)	2 (≈ 10.2 µM)		4.44
CC(C)[C@@H](NP(=O)(O)[C@H](C)N)C(=O)O	2.95	2 (≈ 8.92 µM)	1 (≈ 4.46 µM)	2 (≈ 8.92 µM)		
CC(C)C[C@@H](NP(=O)(O)[C@H](C)N)C(=O)O	2.55	2 (≈ 8.4 µM)	1 (≈ 4.2 µM)	2 (≈ 8.4 µM)		
C[C@H](N)P(=O)(O)N[C@H](Cc1ccccc1)C(=O)O	2.38	2 (≈ 7.35 µM)	1 (≈ 3.67 µM)	2 (≈ 7.35 µM)		
